{"source": "paper PMC10965878", "about": "(Infectious Diseases and Therapy, 2024)", "key": {"plasma protein [1]": {"system": "plasma protein", "experiment": "Unbound fraction in plasma", "assay_type": "in vivo", "conditions": "human, oral, 375 mg, protein binding rate (= [1 − unbound fraction] × 100), humans"}, "[2]": {"experiment": "Safety assessment: treatment-emergent adverse events", "assay_type": "in vivo, human", "conditions": "single oral 375 mg", "method_in_brief": "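Open-label, nonrandomized, parallel-group Phase 1 study in adults with mild, moderate or severe renal impairment (severe excluded if hemodialysis-dependent) and normal renal function. Normal-function controls were matched to moderate-impairment participants by sex, age (± 5 years) and BMI (± 10%). Each received a single oral 375 mg dose as three 125-mg tablets. TEAEs were recorded for nature, frequency and severity, and coded by MedDRA v25.0 System Organ Class/Preferred Term in all treated participants.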"}, "[3]": {"system": "organic cation transporter (OCT) 2", "conditions": "in vitro; cited from earlier work"}, "MATE-2K": {"system": "MATE-2K", "conditions": "in vitro; cited from earlier work"}, "[4]": {"conditions": "750 mg once followed by 250 mg once daily for 4 days (750/250 mg); cited from earlier work"}, "plasma protein [5]": {"system": "plasma protein", "conditions": "mice; cited from earlier work"}, "plasma protein [6]": {"system": "plasma protein", "conditions": "hamsters; cited from earlier work"}, "[7]": {"system": "multidrug and toxin extrusion (MATE) 1", "conditions": "in vitro; cited from earlier work"}, "[8]": {"conditions": "for AUC0–last GLS mean ratio / t1/2,z GLS mean ratio / Ae (cumulative amount excreted unchanged in urine) / CL/F / Feu (fraction of dose excreted unchanged into urine): single oral 375 mg; for Ae (cumulative amount excreted unchanged in urine) / CL/F / Feu (fraction of dose excreted unchanged into urine): geometric mean (CV%)"}, "[9]": {"conditions": "mild impairment/normal function"}, "[10]": {"conditions": "moderate impairment/normal function"}, "[11]": {"conditions": "severe impairment/normal function"}}, "note": "“And” between values parts separate entries of the source, which are not always exact repeats. Identical values can stand only once. Like-named read-outs stand apart in the source and are kept apart here."}
{"smiles": "Cn1cnc(Cn2c(=O)[nH]/c(=N\\c3cc4cn(C)nc4cc3Cl)n(Cc3cc(F)c(F)cc3F)c2=O)n1", "note": "[ensitrelvir]", "values": [{"measurement": "fraction unbound", "setting": "plasma protein [1]", "value": "0.983 to 0.988"}, {"measurement": "Any treatment-related TEAE", "setting": "[2]; mild renal impairment (N = 8)", "value": "1 (12.5) n (%)"}, {"measurement": "Any treatment-related TEAE", "setting": "[2]; moderate renal impairment (N = 8)", "value": "1 (12.5) n (%)"}, {"measurement": "severity category of all TEAEs and treatment-related TEAEs", "setting": "[2]; all groups", "value": "mild or moderate"}, {"measurement": "substrate for OCT2", "setting": "[3]", "value": "not a substrate"}, {"measurement": "substrate for MATE-2K", "setting": "MATE-2K", "value": "not a substrate"}, {"measurement": "tolerability", "setting": "[4]", "value": "demonstrated tolerability"}, {"measurement": "protein binding rate", "setting": "plasma protein [5]", "value": 97.6, "unit": "%"}, {"measurement": "protein binding rate", "setting": "plasma protein [6]", "value": 98.3, "unit": "%"}, {"measurement": "substrate for MATE1", "setting": "[7]", "value": "not a substrate"}, {"measurement": "AUC0–last GLS mean ratio", "setting": "[8]; [9]", "value": 1.4303}, {"measurement": "t1/2,z GLS mean ratio", "setting": "[8]; [9]", "value": "1.19 and 1.1855"}, {"measurement": "Ae (cumulative amount excreted unchanged in urine)", "setting": "[8]; mild renal impairment", "value": "45.7 (44.7) mg"}, {"measurement": "CL/F", "setting": "[8]; mild renal impairment", "value": "0.262 (20.8) L/h"}, {"measurement": "Feu (fraction of dose excreted unchanged into urine)", "setting": "[8]; mild renal impairment", "value": "12.2 (44.7) %"}, {"measurement": "AUC0–last GLS mean ratio", "setting": "[8]; [10]", "value": 1.4780}, {"measurement": "t1/2,z GLS mean ratio", "setting": "[8]; [10]", "value": "1.24 and 1.2434"}, {"measurement": "Ae (cumulative amount excreted unchanged in urine)", "setting": "[8]; moderate renal impairment", "value": "58.6 (20.6) mg"}, {"measurement": "CL/F", "setting": "[8]; moderate renal impairment", "value": "0.253 (26.0) L/h"}, {"measurement": "Feu (fraction of dose excreted unchanged into urine)", "setting": "[8]; moderate renal impairment", "value": "15.6 (20.6) %"}, {"measurement": "Ae (cumulative amount excreted unchanged in urine)", "setting": "[8]; normal renal function", "value": "54.8 (29.5) mg"}, {"measurement": "CL/F", "setting": "[8]; normal renal function", "value": "0.376 (26.0) L/h"}, {"measurement": "Feu (fraction of dose excreted unchanged into urine)", "setting": "[8]; normal renal function", "value": "14.6 (29.5) %"}, {"measurement": "increased AUC level with renal impairment", "setting": "[8]; renal impairment vs normal renal function", "value": "< 2", "unit": "fold"}, {"measurement": "AUC0–last GLS mean ratio", "setting": "[8]; [11]", "value": 1.5475}, {"measurement": "t1/2,z GLS mean ratio", "setting": "[8]; [11]", "value": "1.61 and 1.6072"}, {"measurement": "Ae (cumulative amount excreted unchanged in urine)", "setting": "[8]; severe renal impairment", "value": "49.2 (26.5) mg"}, {"measurement": "CL/F", "setting": "[8]; severe renal impairment", "value": "0.235 (26.1) L/h"}, {"measurement": "Feu (fraction of dose excreted unchanged into urine)", "setting": "[8]; severe renal impairment", "value": "13.1 (26.5) %"}]}
